This passage reports Activity and MIC50 results from ChEMBL document CHEMBL6177924, “Synthesis and antifungal evaluation of new azole derivatives containing 1,2,3-triazole” (RSC Med Chem, 2025).

Data set [1] deals with Candida albicans. The experiment in a line: Antibiofilm activity in Candida albicans SC5314 assessed as sparse distribution of fungal cells at 0.53 microg/ml measured after 24 hrs by inverted microscopic analysis. The data set is classed as functional, organism-based. Conditions: dose 0.53 µg/ml. An outline of the steps:
(§1)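 Log-phase C. albicans in RPMI1640+10% FBS at 1×10^5 CFU/mL allowed to adhere in 24-well plates for 90 min at 30 °C; unattached medium removed. 1 mL medium with drug (0.27, 0.53, 1.06 µg/mL) or without drug added; 24 h at 30 °C. Biofilm stained with crystal violet 30 min, washed 3× with PBS, viewed by inverted microscope.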

The test system of data set [2] is 16HBE14o-. The experiment in a line: Cytotoxicity against human 16HBE14o- cells assessed as reduction in cell viability at <=4 microg/ml incubated for 48 hrs by CCK8 assay. The class given is toxicity, cell-based. Conditions: dose < 4 µg/ml. An outline of the steps:
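16HBE cells in RPMI1640 with 10% FBS and 1% antibiotics, seeded in 96-well plates and attached for 24 h at 37 °C. Drug serially diluted 5-fold from 100 µg/mL in complete medium, with growth and blank controls. Exposure 48 h, then viability read with CCK8 reagent.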
A general note: Tetrazolium dyes change colour on reduction, which living cells bring about.

The subject of data set [3] is Candida albicans. The experiment in a line: Induction of morphological changes in Candida albicans assessed as effect on cytoplasmic structure at 0.53 to 1.06 microg/ml incubated for 16 to 24 hrs by transmission electron microscopic analysis. The class given is functional, organism-based. Particulars: dose 0.53-1.06 µg/ml, time 16-24 hrs. An outline of the steps:
(§2)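 C. albicans at 5×10^5 CFU/mL in SDB shaken with drug (0.27, 0.53, 1.06 µg/mL), fluconazole or no drug at 30 °C, 150 r/min, for 16-24 h. Pellets washed with PBS and fixed in cold 3% paraformaldehyde/2.5% glutaraldehyde at 4 °C, then 1% OsO4. Dehydrated in acetone and embedded in Epon-812. 60-90 nm sections stained with uranyl acetate and lead citrate, imaged by TEM.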

In data set [4] the test system is Candida albicans. The experiment in a line: Antifungal activity against Candida albicans assessed as inhibition of mycelia formation at 0.27 to 1.06 microg/ml measured after 4 to 8 hrs by inverted microscopic analysis. The class given is functional, organism-based. Conditions: dose 0.27-1.06 µg/ml, time 4-8 hrs. An outline of the steps:
(§3)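 Hyphae were induced in SD+10% FBS or in Spider medium. Log-phase cells at 1×10^5 CFU/mL final, 1 mL per well in 24-well plates, 3 wells per group. Drug at 0.27, 0.53 or 1.06 µg/mL, fluconazole, or no-drug control. Incubated at 30 °C; hyphal formation observed and photographed by inverted microscope at 4 h and 8 h.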

Data set [5] concerns Candida albicans. The experiment in a line: Induction of morphological changes in Candida albicans assessed as absence of intracellular substance at 0.53 microg/ml incubated for 16 to 24 hrs by transmission electron microscopic analysis. The data set is classed as functional, organism-based. Particulars: dose 0.53 µg/ml, time 16-24 hrs. An outline of the steps: as §2
In data set [6] the test system is Candida albicans. The experiment in a line: Induction of morphological changes in Candida albicans assessed as blurred spacing between cell wall and cell membrane at 0.53 microg/ml incubated for 16 to 24 hrs by transmission electron microscopic analysis. The class given is functional, organism-based. Conditions: dose 0.53 µg/ml, time 16-24 hrs. An outline of the steps:
as §2

In data set [7] the test system is Candida albicans. The data set is described as follows: Antifungal activity against Candida albicans assessed as inhibition of mycelia formation at 0.53 microg/ml measured after 4 to 8 hrs by inverted microscopic analysis. The class given is functional, organism-based. Conditions: dose 0.53 µg/ml, time 4-8 hrs. An outline of the steps:
as §3

Data set [8] deals with Candida albicans. The data set is described as follows: Antibiofilm activity in Candida albicans SC5314 assessed as decrease in number of mycelia at 0.27 microg/ml measured after 24 hrs by inverted microscopic analysis. The data set is classed as functional, organism-based. Conditions: dose 0.27 µg/ml. An outline of the steps: as §1
Data set [9] deals with Candida albicans. The experiment in a line: Antifungal activity against Candida albicans assessed as increase in pseudomycelial fungal cells with reduction in mycelial formation at 0.27 to 1.06 microg/ml measured after 8 hrs by inverted microscopic analysis. Conditions: dose 0.27-1.06 µg/ml. The data set is classed as functional, organism-based. An outline of the steps: as §3

For data set [10], the system named is Candida albicans. The experiment in a line: Antibiofilm activity in Candida albicans SC5314 assessed as appearance of fungal cells in pseudomycelial shape with few mycelia measured after 24 hrs by inverted microscopic analysis. The class given is functional, organism-based. Particulars: dose 0.27-1.06 µg/ml. An outline of the steps:
as §1

The subject of data set [11] is Candida albicans. The data set is described as follows: Antifungal activity against Candida albicans assessed as inhibition of yeast state o mycelium state transformation at 0.27 to 1.06 microg/ml measured after 4 to 8 hrs by inverted microscopic analysis. The data set is classed as functional, organism-based. Conditions: dose 0.27-1.06 µg/ml, time 4-8 hrs. An outline of the steps:
as §3

The subject of data set [12] is Candida albicans. The experiment in a line: Antifungal activity against Candida albicans SC5314 assessed as inhibition of fungal growth measured after 36 hrs by time-killing curve analysis. The class given is functional, organism-based. An outline of the steps:
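Log-phase C. albicans at 1×10^5 CFU/mL in SDB, 10 mL cultures with drug (0.27, 0.53, 1.06 µg/mL), fluconazole or no drug. Shaken at 150 r/min, 30 °C. Samples taken at 0, 4, 8, 12, 24, 36 and 48 h for absorbance at 630 nm, triplicate wells. Absorbance plotted against time.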

Data set [13] deals with Candida albicans. The experiment in a line: Antibiofilm activity in Candida albicans SC5314 assessed as appearance of short mycelia at 0.27 microg/ml measured after 24 hrs by inverted microscopic analysis. The class given is functional, organism-based. Conditions: dose 0.27 µg/ml. An outline of the steps: as §1
Data set [14] has as its system Candida albicans. The experiment in a line: Antibiofilm activity in Candida albicans SC5314 assessed as appearance of pseudomycelial form of fungal cells at 0.27 microg/ml measured after 24 hrs by inverted microscopic analysis. The data set is classed as functional, organism-based. Conditions: dose 0.27 µg/ml. An outline of the steps:
as §1

The subject of data set [15] is Candida albicans. The data set is described as follows: Induction of morphological changes in Candida albicans assessed as normal cell wall appearance at 0.53 microg/ml incubated for 16 to 24 hrs by transmission electron microscopic analysis. The data set is classed as functional, organism-based. Conditions: dose 0.53 µg/ml, time 16-24 hrs. An outline of the steps:
as §2

Data set [16] has as its system Cell membrane. The experiment in a line: Induction of cell membrane permeability in Candida albicans assessed as increase in fluorescence intensity by multifunctional enzymatic assay. The class given is subcellular.
In data set [17] the test system is Cell membrane. The data set is described as follows: Induction of cell membrane permeability in Candida albicans assessed as increase in red fluorescence incubated for 16 to 24 hrs by PI staining based fluorescence microscopic analysis. The data set is classed as subcellular. Conditions: time 16-24 hrs. An outline of the steps:
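C. albicans at 1×10^5 CFU/mL in SDB grown with drug (0.27, 0.53, 1.06 µg/mL), fluconazole or no drug at 30 °C, 150 r/min, for 16-24 h. Cells washed and resuspended in PBS at 2×10^6 CFU/mL. Stained with propidium iodide (final 5 µg/mL) 30 min at room temperature in the dark, then washed. Imaged by fluorescence microscopy and fluorescence intensity measured.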

Data set [18] deals with Candida albicans. The data set is described as follows: Induction of morphological changes in Candida albicans assessed as incomplete cell wall structure at 0.53 to 1.06 microg/ml incubated for 16 to 24 hrs by transmission electron microscopic analysis. Particulars: dose 0.53-1.06 µg/ml, time 16-24 hrs. The data set is classed as functional, organism-based. An outline of the steps: as §2

For data set [19], the system named is Candida albicans. The data set is described as follows: Antibiofilm activity in Candida albicans SC5314 assessed as appearance of fungal cells in yeast shape with few mycelia measured after 24 hrs by inverted microscopic analysis. The data set is classed as functional, organism-based. Conditions: dose 0.27-1.06 µg/ml. An outline of the steps: as §1
Data set [20] deals with Candida albicans. The experiment in a line: Induction of morphological changes in Candida albicans assessed as effect on cytoplasmic morphology at 0.53 to 1.06 microg/ml incubated for 16 to 24 hrs by transmission electron microscopic analysis. The class given is functional, organism-based. Conditions: dose 0.53-1.06 µg/ml, time 16-24 hrs. An outline of the steps: as §2

In data set [21] the test system is Candida albicans. The data set is described as follows: Antifungal activity against drug sensitive Candida albicans SC5314 assessed as inhibition of fungal growth incubated for 24 hrs by CLSI protocol based microdilution method. The class given is functional. An outline of the steps:
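Broth microdilution of log-phase C. albicans at 1×10^5 CFU/mL in Sabouraud liquid medium (SDB). Compounds serially diluted 5-fold to final 200-0.064 µg/mL, DMSO below 0.1%. Triplicate wells, 200 µL final volume, with growth, blank and fluconazole controls. Incubated 24 h at 30 °C, OD read at 630 nm; experiment repeated three times.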
(In general: In broth dilution the organism is exposed to a series of concentrations in liquid medium.)

Data set [22] has as its system Candida albicans. The experiment in a line: Induction of morphological changes in Candida albicans assessed as blurred boundary between cell wall and cell membrane at 0.53 to 1.06 microg/ml incubated for 16 to 24 hrs by transmission electron microscopic analysis. The class given is functional, organism-based. Particulars: dose 0.53-1.06 µg/ml, time 16-24 hrs. An outline of the steps: as §2

For data set [23], the system named is Candida albicans. The experiment in a line: Induction of morphological changes in Candida albicans assessed as cell enlargement at 0.53 to 1.06 microg/ml incubated for 16 to 24 hrs by transmission electron microscopic analysis. The class given is functional, organism-based. Conditions: dose 0.53-1.06 µg/ml, time 16-24 hrs. An outline of the steps:
as §2

In brackets after ≈: the same amount, converted by molar mass. Activity calls are given as the source filed them. The calls are words filed in the database; no cut-off is given here.

Take `O=C(Cn1cc(COC(Cn2ccnc2)c2ccc(Cl)cc2Cl)nn1)c1ccc2ccccc2c1` (stereo not drawn): the result in data set [1], in data set [3], in data set [4], in [5], in data set [6] and in data set [8] was Active. Further, the outcome in [9], in data set [13], in data set [14], in data set [15], in data set [18] and in data set [20] was Active. The result in data set [22] and in data set [23] was Active. Also, the Activity result in data set [2] is “Non-toxic”; in data set [7], “Active; Better Than That Of Fluconazole Group”; in data set [10], “Dose-dependent-effect”; in data set [11] it was “Active; Better Than That Of Fluconazole Group”; in data set [12] it was “Dose-dependent-effect”; in [16], “Dose-dependent-effect; Better Than That Of Fluconazole Group”. Besides, the Activity entry in data set [17] and in [19] was “Dose-dependent-effect” in each case. In data set [21], the MIC50 (as a rule, an inhibitory concentration at the 50% level, which refers to growth in some studies and to a panel of isolates in others) worked out at 0.53 µg/mL (≈ 1.05 µM).
